Experimental data of several laboratories.
Target: Mitogen-activated protein kinase kinase kinase 14 (MAP3K14, Homo sapiens, UniProt Q99558)

Compound	test	conditions	quantity	value
C[C@@H](c1cccc(C#N)c1)n1cc(Cl)cc(C(N)=O)c1=N	cell-free assay, competition with immobilised ligand	1 µM	remaining binding	93%
CC(C)(O)[C@H]1CC[C@H](Nc2ccc3ncc(-c4cccc(C(F)(F)F)c4)n3n2)CC1	enzyme activity, inhibitor	1 µM	remaining activity	114%
C[C@@H]1CCN(c2nccc(-c3cnn4ncccc34)n2)C1	binding, competition with immobilised ligand	1 µM	remaining binding	72%
N#CCCc1ccc2c(c1)-c1[nH]c3ccc([N+](=O)[O-])cc3c1CC(=O)N2	cell-free assay	0.5 µM	remaining signal	161%
CC(C)(C)c1nc2c(s1)c1nc(N)ncc1c1ccc(NS(=O)(=O)c3c(F)cccc3F)c(F)c12	enzyme activity, inhibitor, radiometric	1 µM	remaining activity	104%
Nc1ncnc2occ(-c3ccc(NC(=O)Nc4cc(C(F)(F)F)ccc4F)cc3)c12	cell-free assay, inhibitor	20 µM	remaining signal	93%
CCCOc1ccc([C@H]2[C@H](C(=O)O)[C@@H](c3ccc4c(c3)OCO4)CN2CC(=O)Nc2c(CC)cccc2CC)cc1	cell-free assay, competition with immobilised ligand	1 µM	remaining binding	85%
CC(C)(C)c1nc(-c2cccc(NS(=O)(=O)c3c(F)cccc3F)c2F)c(-c2ccnc(N)n2)s1	enzyme activity, inhibitor, radiometric	1 µM	remaining activity	100%
